Measured values published in ChEMBL document CHEMBL1123760, “Synthesis and oral antifungal activity of novel azolylpropanolones and related compounds” (1987).
Converted amounts (≈) assume the structure as drawn.

Key:
Type in all cases: functional
Trichophyton benhamiae = assay: In vitro antifungal activity against Trichophyton asteroides
Outline: (§1)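 Broth microdilution MIC in Sabouraud's glucose broth; final inocula 1 × 10^5 cells/mL (yeast) or 1 × 10^5 conidia/mL (mold and dermatophyte).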

Candida albicans [1] = assay: In vitro antifungal activity against Candida albicans; outline: as §1
Mus musculus [2] = assay: Ratio of in vivo number of survivors / total infected; parameters: reference not given here
Candida albicans [3] = assay: Minimum effective concentration for inhibition of pseudomycelium formation in Candida albicans; conditions: for minimal effective concentration: Candida albicans, read-out: MEC
Outline: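 C. albicans KE-2 (clinical isolate) at a final 1 × 10^6 yeast cells/mL in EMEM with 20% calf serum; compounds diluted by the same microtiter system as for MICs. After incubation, wells were Giemsa-stained (5% in phosphate buffer) and read by microscope. MEC is the lowest concentration preventing typical pseudomycelium formation.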

Aspergillus fumigatus = assay: In vitro antifungal activity against Aspergillus fumigatus; outline: as §1
Mus musculus [4] = assay: In vivo activity against subacute systemic murine candidiasis in mice at a daose of 12.5-100 mg/kg dosage range. Value was determined at day 15 after infection; conditions: 360 h
Cavia porcellus = assay: Number of skin sections yielding negative culture / total (48) (percentage) in guinea pig dermatophytosis at dose of 40 mg/kg […]. (Value is from Six skin sections cut out from each treated site)
Outline: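 Guinea pigs infected with Trichophyton asteroides, four animals each with two lesion sites. Oral 40 mg/kg once daily for 10 days (day 3 to day 12). Read-out is the rate of negative cultures from infected skin sections.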

[5] = Trichophyton benhamiae, read-out: MIC
[6] = Candida albicans, read-out: MIC
[7] = Aspergillus fumigatus, read-out: MIC

Row | Compound | MIC (Trichophyton benhamiae; [5]) [µg/mL] | MIC (Candida albicans [1]; [6]) [µg/mL] | No. of survivors (Mus musculus [2]) | minimal effective concentration (Candida albicans [3]) [µg/mL] | MIC (Aspergillus fumigatus; [7]) [µg/mL] | ED50 (Mus musculus [4]) [mg/kg] | No. total (Cavia porcellus) | MIC (Trichophyton benhamiae) [µg/mL] | MEC (Candida albicans [3]) [µg/mL] | MIC (Aspergillus fumigatus) [µg/mL] | MIC (Candida albicans [1]) [µg/mL]
1 | O=C(c1ccccc1)C(O)(Cn1ccnc1)c1ccc(Cl)cc1Cl (stereo not given) | 0.1 (≈ 0.277 µM) | > 100 | 0 | 0.63 | > 100 | – | – | – | – | – | –
2 | O=C(c1ccc(Cl)cc1)C(O)(Cn1cncn1)c1ccc(Cl)cc1Cl (stereo not given) | 0.1 (≈ 0.252 µM) | > 100 | 7 | 1.25 | > 100 | – | – | – | – | – | –
3 | CC(C)C(=O)C(O)(Cn1cncn1)c1ccc(Cl)cc1Cl (stereo not given) | 0.1 (≈ 0.305 µM) | 100 (≈ 305 µM) | 8 | 0.04 | 100 (≈ 305 µM) | 22.6 | 7 | – | – | – | –
4 | OC(c1ccc(Cl)cc1Cl)C(O)(Cn1cncn1)c1ccc(Cl)cc1Cl (stereo not given) | 0.1 (≈ 0.231 µM) | 100 (≈ 231 µM) | 6 | 0.08 | > 100 | – | – | – | – | – | –
5 | CC(C)C(=O)C(O)(Cn1ccnc1)c1ccc(Cl)cc1 (stereo not given) | 0.2 (≈ 0.683 µM) | > 100 | 2 | 0.08 | 25 (≈ 85.4 µM) | – | – | – | – | – | –
6 | O=C(c1ccc(Cl)cc1Cl)C(O)(Cn1cncn1)c1ccc(Cl)cc1Cl (stereo not given) | 0.1 (≈ 0.232 µM) | 50 (≈ 116 µM) | 7 | 0.16 | > 100 | 32.3 | 27 | – | – | – | –
7 | O=C1O[C@H](c2ccc(F)cc2)[C@@](Cn2cncn2)(c2ccc(Cl)cc2Cl)O1 | 0.1 (≈ 0.245 µM) | 50 (≈ 122 µM) | 7 | 0.63 | > 100 | – | – | – | – | – | –
8 | O=C(c1ccc(Cl)cc1Cl)C(O)(Cn1cncn1)c1ccc(Cl)cc1 (stereo not given) | 0.1 (≈ 0.252 µM) | 100 (≈ 252 µM) | 8 | 0.31 | > 100 | – | – | – | – | – | –
9 | O=C(c1ccc(Cl)cc1)C(O)(Cn1cncn1)C1CCCC1 (stereo not given) | 0.1 (≈ 0.313 µM) | 100 (≈ 313 µM) | 1 | 0.16 | 50 (≈ 156 µM) | – | – | – | – | – | –
10 | CC(C)[C@H]1OC(=O)O[C@]1(Cn1cncn1)c1ccc(Cl)cc1Cl | 3.1 (≈ 8.7 µM) | 100 (≈ 281 µM) | 8 | 0.63 | > 100 | – | – | – | – | – | –
11 | CCC(=O)C(O)(Cn1cncn1)c1ccc(Cl)cc1Cl (stereo not given) | 0.1 (≈ 0.318 µM) | 100 (≈ 318 µM) | 2 | 0.04 | 100 (≈ 318 µM) | – | – | – | – | – | –
12 | O=C(c1ccc(Cl)cc1Cl)[C@@](O)(Cn1cncn1)c1ccc(Cl)cc1Cl | 0.1 (≈ 0.232 µM) | 50 (≈ 116 µM) | 1 | 1.25 | > 100 | – | – | – | – | – | –
13 | O=S1O[C@H](c2ccc(F)cc2)[C@](Cn2cncn2)(c2ccc(Cl)cc2Cl)O1 (stereo not given in full) | 0.1 (≈ 0.233 µM) | > 100 | 0 | 0.04 | > 100 | – | – | – | – | – | –
14 | OC(c1ccccc1Cl)C(O)(Cn1ccnc1)c1ccccc1Cl (stereo not given) | 0.4 (≈ 1.1 µM) | > 100 | 4 | 1.25 | 100 (≈ 275 µM) | – | – | – | – | – | –
15 | O=C(c1ccccc1)C(O)(Cn1cncn1)c1ccccc1 (stereo not given) | 12.5 (≈ 42.6 µM) | > 100 | 0 | > 20 | > 100 | – | – | – | – | – | –
16 | CCCCC(=O)C(O)(Cn1cncn1)c1ccc(Cl)cc1Cl (stereo not given) | 0.1 (≈ 0.292 µM) | 50 (≈ 146 µM) | 2 | 0.04 | > 100 | – | – | – | – | – | –
17 | O=C1O[C@H](c2ccccc2)[C@@](Cn2cncn2)(c2ccc(Cl)cc2Cl)O1 | 0.16 (≈ 0.41 µM) | 100 (≈ 256 µM) | 0 | 0.16 | > 100 | – | – | – | – | – | –
18 | O=C(c1ccc(F)cc1)C(O)(Cn1cncn1)c1ccccc1Cl (stereo not given) | 1.6 (≈ 4.63 µM) | 100 (≈ 289 µM) | 8 | 2.5 | > 100 | – | – | – | – | – | –
19 | Clc1ccc([C@@]2(Cn3cncn3)OC3(CCCCC3)O[C@@H]2c2ccc(Cl)cc2Cl)cc1 | 0.1 (≈ 0.209 µM) | > 100 | 0 | 5 | > 100 | – | – | – | – | – | –
20 | O=C(c1ccc(Cl)cc1Cl)C(O)(Cn1cncn1)c1ccc(F)cc1 (stereo not given) | 0.1 (≈ 0.263 µM) | 100 (≈ 263 µM) | 8 | 0.31 | > 100 | 20.2 | – | – | – | – | –
21 | O=S1O[C@H](c2ccc(F)cc2)[C@@](Cn2cncn2)(c2ccc(Cl)cc2Cl)O1 (stereo not given in full) | 0.1 (≈ 0.233 µM) | > 100 | 4 | 0.04 | 50 (≈ 117 µM) | – | – | – | – | – | –
22 | O=C(c1ccccc1F)C(O)(Cn1cncn1)c1ccc(Cl)cc1Cl (stereo not given) | 0.1 (≈ 0.263 µM) | 100 (≈ 263 µM) | 7 | 0.04 | > 100 | – | – | – | – | – | –
23 | OC(c1ccccc1Cl)C(O)(Cn1cncn1)c1ccc(F)cc1 (stereo not given) | 0.8 (≈ 2.3 µM) | > 100 | 0 | 10 | > 100 | – | – | – | – | – | –
24 | Clc1ccc([C@@]2(Cn3cncn3)OCO[C@@H]2c2ccc(Cl)cc2Cl)cc1 | 0.1 (≈ 0.243 µM) | > 100 | 0 | 0.31 | > 100 | – | – | – | – | – | –
25 | CC(C)C(=O)C(O)(Cn1cncn1)c1ccc(Cl)cc1 (stereo in doubt; 36) | 0.1 (≈ 0.34 µM) | 100 (≈ 340 µM) | 7 | 0.04 | 12.5 (≈ 42.6 µM) | – | – | – | – | – | –
26 | CC(C)C(=O)C(O)(Cn1cncn1)c1ccc(Cl)cc1 (stereo in doubt; 39) | – | – | – | – | – | 14.7 | – | 0.1 (≈ 0.34 µM) | – | – | –
27 | OC(c1ccc(F)cc1)C(O)(Cn1cncn1)c1ccc(Cl)cc1Cl (stereo in doubt; 92) | – | 50 (≈ 131 µM) | 8 | – | – | 25.6 | 11 | 0.1 (≈ 0.262 µM) | 0.08 | 25 (≈ 65.4 µM) | –
28 | CC(O)(c1ccc(F)cc1)C(O)(Cn1cncn1)c1ccc(Cl)cc1 (stereo in doubt; 162) | – | – | 8 | – | – | – | – | 0.1 (≈ 0.276 µM) | 0.08 | 100 (≈ 276 µM) | >100
29 | CC(=O)N1CCN(c2ccc(OCC3COC(Cn4ccnc4)(c4ccc(Cl)cc4Cl)O3)cc2)CC1 (stereo not given) [KETOCONAZOLE] | – | – | – | – | – | 32.3 | – | – | – | – | –
